In PMC9161413 (ACS Omega, 2022):
pIC50: −log10 of the molar value.

What was measured:
PDGFR-β = settings: read-out: IC50 PDGFR-β; cited from earlier work
MDA-MB-231 cells = assay: Cell internalization, cytofluorimetric assay, MDA-MB-231; type: cell-based, human; settings: 24 h, 5 μM
Method in brief: (§1)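 K562 cells (RPMI-1640, 5% FBS, 37 °C, 5% CO2) and MDA-MB-231 cells (DMEM with 4500 mg/L glucose, 10% FBS, 37 °C, 10% CO2) were treated 24 h at 5 μM. Flow cytometry detected the compound's intrinsic fluorescence (λexc 405 nm, λem 421 nm). Read-out was the percentage of cells above the untreated autofluorescence threshold; at least three independent experiments.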

VEGFR-3 = settings: read-out: IC50 VEGFR-3; cited from earlier work
K562 cells = assay: Cell internalization, cytofluorimetric assay, K562; type: cell-based, human; settings: 24 h, 5 μM
Method in brief: as §1

L929 cells = assay: Inhibition of cell proliferation, MTT assay; type: cell-based, murine; settings: 24 h, 1–10 μM
PDGFR-α = settings: read-out: IC50 PDGFR-α; cited from earlier work
FGFR-2 = settings: read-out: IC50 FGFR-2; cited from earlier work
FGFR-3 = settings: read-out: IC50 FGFR-3; cited from earlier work
N-Cadherin expression = assay: N-cadherin expression in L929 cells, western blot; type: cell-based, murine; settings: 24 h, 5 μM, compared to untreated cells
Method in brief: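 L929 cells (subconfluent, serum-free medium) were treated 24 h at 5 μM. RIPA lysates containing phosphatase/protease inhibitors (40–60 μg protein) were separated on 4–12 Bis-Tris gels and blotted to PVDF. N-cadherin antibody was applied overnight at 4 °C, with vinculin as loading control and infrared fluorescence detection. Densitometry was normalised to total protein and expressed as percent of untreated cells; three independent experiments; ANOVA with Newman–Keuls test.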

ERK1/2 phosphorylation = ERK1/2 phosphorylation in L929 cells, western blot; type: cell-based, murine; settings: 24 h, 5 μM
Method in brief: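 Subconfluent L929 cells were exposed 24 h at 5 μM in serum-free medium. Cells were lysed in RIPA with PMSF, orthovanadate and protease inhibitors, and 40–60 μg protein was resolved on 4–12 Bis-Tris gels onto PVDF. Blots were probed overnight at 4 °C for phospho- and total ERK1/2 (vinculin loading control), with fluorescent secondaries and infrared imaging. Phospho-signal was normalised to total protein; three independent experiments; one-way ANOVA with Tukey test.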

VEGFR-1 = settings: read-out: IC50 VEGFR-1; cited from earlier work

Row | Molecule | pIC50 (PDGFR-β) | internalization / cell fluorescence (in words) (MDA-MB-231 cells) | pIC50 (VEGFR-3) | internalization / cell fluorescence (in words) (K562 cells) | antiproliferative / cytostatic effect (in words) (L929 cells) | pIC50 (PDGFR-α) | pIC50 (FGFR-2) | pIC50 (FGFR-3) | inhibition of N-Cad expression (in words) (N-Cadherin expression) | inhibition of ERK1/2 phosphorylation (in words) (ERK1/2 phosphorylation) | pIC50 (VEGFR-1)
1 | COC(=O)c1ccc2c(c1)NC(=O)/C2=C(\Nc1ccc(N(C)C(=O)CN2CCN(C)CC2)cc1)c1ccccc1 [nintedanib] | 7.19 | efficiently internalized | 7.89 | efficiently internalized | mild antiproliferative effect | 7.23 | 7.43 | […] | almost by half | efficiently inhibits | 7.47
2 | c(AmpLRGDL) [compound 6] | – | – | – | – | mild antiproliferative effect | – | – | – | stronger inhibitory effect | no inhibition | –
